# Measured values as given in ChEMBL document CHEMBL1909627, “Synthesis of three novel fluorine-18 labeled analogues of L-deprenyl for positron emission tomography (PET) studies of monoamine oxidase B (MAO-B)” (J Med Chem, 2011).
# Key:
# [1] = target: T1, Amine oxidase [flavin-containing] B (Homo sapiens, UniProt P27338); assay: Binding affinity to MAO-B in human brain white matter at 4 MBq after 90 mins by autoradiography in presence of 10 uM MAO-B inhibitor rasagiline; type: tissue-based; conditions: 1.5 h
# T1 sequence (P27338 whole entry): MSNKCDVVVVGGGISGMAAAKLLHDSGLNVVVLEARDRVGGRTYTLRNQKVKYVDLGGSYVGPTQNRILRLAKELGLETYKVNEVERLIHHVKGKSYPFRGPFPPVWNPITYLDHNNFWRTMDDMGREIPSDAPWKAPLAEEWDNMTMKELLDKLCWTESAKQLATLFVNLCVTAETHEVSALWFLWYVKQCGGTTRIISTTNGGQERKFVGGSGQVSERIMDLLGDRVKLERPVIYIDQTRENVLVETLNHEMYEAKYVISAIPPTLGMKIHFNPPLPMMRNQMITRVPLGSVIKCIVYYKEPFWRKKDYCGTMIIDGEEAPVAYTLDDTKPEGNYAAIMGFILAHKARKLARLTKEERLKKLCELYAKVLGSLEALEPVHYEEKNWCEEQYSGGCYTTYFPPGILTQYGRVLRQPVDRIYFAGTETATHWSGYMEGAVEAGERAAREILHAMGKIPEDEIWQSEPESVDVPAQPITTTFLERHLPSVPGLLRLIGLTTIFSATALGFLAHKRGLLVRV
# Outline: (§1)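 100 μm whole-hemisphere post-mortem brain sections (control subject, 11 h post-mortem, stored at −25 °C) incubated 90 min at room temperature with 4 MBq/200 mL radiotracer in 50 mM TRIS pH 7.4 (NaCl 120 mM, KCl 5 mM, CaCl2 2 mM, 0.1% albumin); washed 3 × 5 min in buffer, dipped in ice-cold water, dried, phosphorimaged.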
# [2] = target: T1, Amine oxidase [flavin-containing] B; assay: Binding affinity to MAO-B in human brain white matter at 4 MBq after 90 mins by autoradiography in presence of 10 uM MAO-A inhibitor pirlindole; type: tissue-based; conditions: 1.5 h; outline: as §1
# [3] = target: T1, Amine oxidase [flavin-containing] B; assay: Binding affinity to MAO-B in human brain white matter at 4 MBq after 90 mins by autoradiography; type: tissue-based; conditions: 1.5 h; outline: as §1
# [4] = target: T1, Amine oxidase [flavin-containing] B; assay: Binding affinity to MAO-B in human brain white matter at 4 MBq after 90 mins by autoradiography in presence of 10 uM MAO-B inhibitor L-deprenyl; type: tissue-based; conditions: 1.5 h; outline: as §1
# [5] = target: T1, Amine oxidase [flavin-containing] B; assay: Binding affinity to MAO-B in human brain cortical gray matter at 4 MBq after 90 mins by autoradiography; type: tissue-based; conditions: 1.5 h; outline: as §1
# [6] = target: T1, Amine oxidase [flavin-containing] B; assay: Binding affinity to MAO-B in human brain cortical gray matter at 4 MBq after 90 mins by autoradiography in presence of 10 uM MAO-B inhibitor rasagiline; type: tissue-based; conditions: 1.5 h; outline: as §1
# [7] = target: T1, Amine oxidase [flavin-containing] B; assay: Binding affinity to MAO-B in human brain hippocampus at 4 MBq after 90 mins by autoradiography; type: tissue-based; conditions: 1.5 h; outline: as §1
# [8] = target: T1, Amine oxidase [flavin-containing] B; assay: Binding affinity to MAO-B in human brain cortical gray matter at 4 MBq after 90 mins by autoradiography in presence of 10 uM MAO-A inhibitor pirlindole; type: tissue-based; conditions: 1.5 h; outline: as §1
# [9] = target: T1, Amine oxidase [flavin-containing] B; assay: Binding affinity to MAO-B in human brain cortical gray matter at 4 MBq after 90 mins by autoradiography in presence of 10 uM MAO-B inhibitor L-deprenyl; type: tissue-based; conditions: 1.5 h; outline: as §1
# [10] = target: T1, Amine oxidase [flavin-containing] B; assay: Binding affinity to MAO-B in human brain Alzheimer disease slices at 4 MBq after 90 mins by autoradiography in presence of 10 uM MAO-B inhibitor rasagiline; conditions: 1.5 h
# [11] = target: T2, Amine oxidase [flavin-containing] A (Homo sapiens, UniProt P21397); assay: Binding affinity to MAO-A in human brain Alzheimer disease slices at 4 MBq after 90 mins by autoradiography; conditions: 1.5 h
# T2 sequence (P21397 whole entry): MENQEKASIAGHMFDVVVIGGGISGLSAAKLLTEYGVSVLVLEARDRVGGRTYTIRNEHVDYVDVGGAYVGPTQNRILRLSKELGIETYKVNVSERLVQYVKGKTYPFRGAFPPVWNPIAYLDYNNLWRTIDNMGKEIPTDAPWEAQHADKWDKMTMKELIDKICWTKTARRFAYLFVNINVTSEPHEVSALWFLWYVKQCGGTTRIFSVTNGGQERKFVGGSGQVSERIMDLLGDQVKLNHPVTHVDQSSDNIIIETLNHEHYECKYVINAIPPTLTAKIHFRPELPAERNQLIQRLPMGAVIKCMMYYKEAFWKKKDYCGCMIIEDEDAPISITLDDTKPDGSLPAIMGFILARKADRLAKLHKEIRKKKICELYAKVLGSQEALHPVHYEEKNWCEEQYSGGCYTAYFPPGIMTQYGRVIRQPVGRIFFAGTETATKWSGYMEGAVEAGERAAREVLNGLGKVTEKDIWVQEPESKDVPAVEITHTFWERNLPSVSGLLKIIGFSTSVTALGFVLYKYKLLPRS
# [12] = target: T1, Amine oxidase [flavin-containing] B; assay: Binding affinity to MAO-B in human brain Alzheimer disease slices at 4 MBq after 90 mins by autoradiography; conditions: 1.5 h
# Brain [13] = assay: Drug uptake in NMRI mouse brain at 0.178 MBq, iv after 4 hrs by gamma counting; type: ADME, organism-based; conditions: in vivo
# Outline: (§2)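 NMRI mice (25.0–31.5 g), three per time point, each given 0.178 MBq tracer in 0.9% NaCl; killed by isoflurane overdose at each post-injection time; organs and blood excised and γ-counted; values decay-corrected and expressed as %ID/g.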
# Brain [14] = assay: Drug uptake in NMRI mouse brain at 0.178 MBq, iv after 30 mins post injection by gamma counting; type: ADME, organism-based; conditions: in vivo, 0.5 h; outline: as §2
# [15] = target: T1, Amine oxidase [flavin-containing] B; assay: Binding affinity to MAO-B in human brain Alzheimer disease slices at 4 MBq after 90 mins by autoradiography in presence of 10 uM MAO-A inhibitor pirlindole; conditions: 1.5 h
# [16] = Fraction unbound in human plasma at 20 MBq after 10 mins by ultrafiltration; type: ADME, cell-free
# Outline: (§3)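 Duplicate: 500 μL monkey or human plasma, or PBS pH 7.4 as control, mixed with 50 μL tracer formulation (~20 MBq in PBS), 10 min at room temperature; 200 μL ultrafiltered by centrifugation 15 min at 3000 rpm; total and filtrate well-counted; bound fraction corrected for membrane binding using PBS control.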
# Brain [17] = assay: Drug uptake in NMRI mouse brain at 0.178 MBq, iv after 2 mins post injection by gamma counting; type: ADME, organism-based; conditions: in vivo; outline: as §2
# [18] = target: T1, Amine oxidase [flavin-containing] B; assay: Binding affinity to MAO-B in human brain Alzheimer disease slices at 4 MBq after 90 mins by autoradiography in presence of 10 uM MAO-B inhibitor L-deprenyl; conditions: 1.5 h
# [19] = Fraction unbound in monkey plasma at 20 MBq after 10 mins by ultrafiltration; type: ADME, cell-free, Macaca mulatta; conditions: rhesus monkey; outline: as §3
# [20] = Stability of the compound in PBS buffer assessed as half life at pH 7.4; type: physicochemical
# [21] = target: T1, Amine oxidase [flavin-containing] B; assay: Inhibition of human recombinant MAO-B expressed in insect cells assessed as inhibition of kynuramine oxidation after 30 mins by fluorescence assay; type: cell-based
# [22] = target: T2, Amine oxidase [flavin-containing] A; assay: Inhibition of human recombinant MAO-A expressed in insect cells assessed as inhibition of kynuramine oxidation after 30 mins by fluorescence assay
smiles,measurement,setting,value
C#CCN(CC[18F])[C@H](C)Cc1ccccc1,Activity,[1],Active
same,Activity,[2],Active
same,Activity,[3],Active
same,Activity,[4],Active
same,Activity,[5],Not Active
C#CCN(C)[C@H](C)[C@@H]([18F])c1ccccc1,Activity,[6],Not Active
same,Activity,[7],Active
same,Activity,[8],Active
same,Activity,[9],Not Active
C#CCN(C)[C@H](C[18F])Cc1ccccc1,Activity,[10],Not Active
same,Activity,[11],Not Active
same,Activity,[12],Active
same,Drug uptake,Brain [13],1.4 % ID/g
same,Drug uptake,Brain [14],1.9 % ID/g
same,Activity,[15],Active
same,"fraction unbound at 10 min, 20 MBq",[16],0.168
same,Drug uptake,Brain [17],5.2 % ID/g
same,Activity,[18],Not Active
same,"fraction unbound at 10 min, 20 MBq",[19],0.241
C#CCN(CCF)[C@H](C)Cc1ccccc1,half-life,[20],1.83 h
same,IC50,[21],> 2 µM
C#CCN(C)[C@H](C)[C@H](F)c1ccccc1,half-life,[20],1.83 h
same,IC50,[21],> 2 µM
C#CCN(C)[C@H](CF)Cc1ccccc1,half-life,[20],1.83 h
same,IC50,[21],0.17 µM
same,IC50,[22],> 2 µM
